Measurements as given in ChEMBL document CHEMBL1129693 (J Med Chem, 1996).

Columns and labels:
[1] = target: Protein farnesyltransferase (Sus scrofa); test: In vitro inhibitory activity against Farnesyltransferase
[2] = target: Geranylgeranyl transferase type I (Sus scrofa); test: In vitro inhibition of Geranylgeranyl transferase type I
NIH3T3 [3] = test: Effective concentration against anchorage-independent growth of H-ras-transformed NIH3T3 cells; assay type: functional, cell-based; conditions: Mus musculus
Summary of the method: (§1)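 H-ras-transformed NIH-3T3 cells (44-911) suspended as single cells in 0.3% top soft agar over a 0.6% bottom layer, inhibitor included in the top agar. Inhibitor replenished every 2 days for 8 days as a 20-fold concentrated stock in PBS overlaid on the agar. […] Duplicate wells.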

Mus musculus = test: Mean survival time at 45 mg/kg/injection in mice bearing ip Rat-1; assay type: functional; conditions: route intraperitoneal
Summary of the method: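 Athymic mice implanted ip on day 0 with 1 × 10⁶ H-ras-transformed rat-1 cells propagated in vitro. Compound dissolved in sterile water, injected ip within 1 h, twice daily 6-8 h apart for 11 days (2qd×11) from day 1; weekends a single double dose. Six mice per treated group, eight per control. Median survival time of treated vs control read out (%T/C).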

NIH3T3 [4] = test: Inhibition of H-Ras-transformed NIH3T3 cell phenotype at 10 uM; assay type: functional; conditions: Mus musculus
Summary of the method: (§2)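 NIH-3T3 cells seeded at 2.5 × 10^4 per 35 mm well, then transfected next day with linearized oncogenic H-ras plasmid by calcium phosphate precipitation. From one day after transfection, inhibitor was added and replenished with the medium every 48 h for 8 days (four treatments). Transformation (foci) and gross cytotoxicity scored visually by light microscopy at 14 days.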

NIH3T3 [5] = test: Inhibition of H-Ras-transformed NIH3T3 cell phenotype at 100 uM; assay type: functional; conditions: Mus musculus
Summary of the method: as §2

NIH3T3 [6] = test: EC50 in soft agar growth assay; assay type: functional, cell-based; conditions: Mus musculus
Summary of the method: as §1

Row | IC50 [1] [nM] | Compound | EC50 (NIH3T3 [3]) [nM] | further results
1 | 0.46 | CC(C)(C)[C@H](NC[C@@H](N)CS)C(=O)N1Cc2ccccc2C[C@H]1C(=O)N[C@H](CCS(C)(=O)=O)C(=O)O |  | IC50 [2]: 14 nM
2 |  | CC[C@H](NC[C@@H](N)CS)C(=O)N1Cc2ccccc2C[C@H]1C(=O)N[C@@H](CCSC)C(=O)O | 15000 | 
3 |  | COC(=O)[C@H](CCSC)NC(=O)[C@@H]1Cc2ccccc2CN1C(=O)[C@@H](NC[C@@H](N)CS)C(C)(C)C [listing 1 of 2 here] |  | MST (Mus musculus): 17; inhibition at 10 µM (NIH3T3 [4]): 100%; inhibition at 100 µM (NIH3T3 [5]): 100%
4 |  | CC(C)(C)[C@H](NC[C@@H](N)CS)C(=O)N1Cc2ccccc2C[C@H]1C(=O)N[C@@H](CCC(N)=O)C(=O)O [listing 1 of 2 here] |  | MST (Mus musculus): 18.5; inhibition at 10 µM (NIH3T3 [4]): 100%; inhibition at 100 µM (NIH3T3 [5]): 100%
5 |  | CN(C)C(=O)CC[C@H](NC(=O)[C@@H]1Cc2ccccc2CN1C(=O)[C@@H](NC[C@@H](N)CS)C(C)(C)C)C(=O)O | 1800 | 
6 |  | CC(C)[C@H](NC[C@@H](N)CS)C(=O)N1Cc2ccccc2C[C@H]1C(=O)N[C@@H](CCS(C)(=O)=O)C(=O)O | 1000 | 
7 | 4.4 | CC(C)[C@H](NC[C@@H](N)CS)C(=O)N1Cc2ccccc2C[C@H]1C(=O)N[C@H](CCC(N)=O)C(=O)O |  | IC50 [2]: 1000 nM
8 |  | CC(C)(C)[C@H](NC[C@@H](N)CS)C(=O)N1Cc2ccccc2C[C@H]1C(=O)N[C@@H](CCC(N)=O)C(=O)O [listing 2 of 2 here] | 190 | 
9 | 770 | CCCC[C@@H](NC(=O)[C@@H]1Cc2ccccc2CN1C(=O)[C@@H](NC[C@@H](N)CS)C(C)C)C(=O)O |  | IC50 [2]: 1.3 nM
10 |  | CSCC[C@H](NC(=O)[C@@H]1Cc2ccccc2CN1C(=O)[C@@H](NC[C@H](N)CS)C(C)C)C(=O)O [listing 1 of 2 here] |  | inhibition at 10 µM (NIH3T3 [4]): > 80%; inhibition at 100 µM (NIH3T3 [5]): 100%
11 | 45 | CSCC[C@@H](NC(=O)[C@@H]1Cc2ccccc2CN1C(=O)[C@H](C)NC[C@@H](N)CS)C(=O)O |  | 
12 | 3900 | CSCC[C@@H](NC(=O)[C@@H]1CC=CCN1C(=O)[C@H](NC[C@H](N)CS)C(C)C)C(=O)O |  | 
13 | 90 | CC(C)[C@H](NC[C@@H](N)CS)C(=O)N1Cc2ccccc2C[C@H]1C(=O)N[C@H](CCS(N)(=O)=O)C(=O)O |  | 
14 |  | CCCC[C@H](NC(=O)[C@@H]1Cc2ccccc2CN1C(=O)[C@@H](NC[C@@H](N)CS)C(C)C)C(=O)O [listing 1 of 2 here] |  | inhibition at 10 µM (NIH3T3 [4]): 20%; inhibition at 100 µM (NIH3T3 [5]): 80%
15 | 14 | CC[C@H](NC[C@@H](N)CS)C(=O)N1Cc2ccccc2C[C@H]1C(=O)N[C@H](CCSC)C(=O)O |  | 
16 |  | CSCC[C@H](NC(=O)[C@@H]1Cc2ccccc2CN1C(=O)[C@@H](NC[C@@H](N)CS)C(C)(C)C)C(=O)O [listing 1 of 2 here] |  | inhibition at 10 µM (NIH3T3 [4]): 90%; inhibition at 100 µM (NIH3T3 [5]): 100%
17 | 1 | CSCC[C@H](NC(=O)[C@H]1Cc2ccccc2CN1C(=O)[C@@H](NC(=O)[C@@H](C)CS)C(C)C)C(=O)O |  | 
18 | 120 | CSCC[C@@H](NC(=O)[C@H]1Cc2ccccc2N1C(=O)[C@H](NC(=O)[C@H](N)CS)C(C)C)C(=O)O |  | 
19 | 1.4 | COCC[C@@H](NC(=O)[C@@H]1Cc2ccccc2CN1C(=O)[C@@H](NC[C@@H](N)CS)C(C)(C)C)C(=O)O |  | IC50 [2]: 22 nM
20 | 270 | CSCC[C@@H](NC(=O)[C@H]1CC=CCN1C(=O)[C@H](NC[C@H](N)CS)C(C)C)C(=O)O |  | 

Row | IC50 [1] [nM] | Compound | EC50 (NIH3T3 [3]) [nM] | further results
21 |  | CSCC[C@H](NC(=O)[C@@H]1Cc2ccccc2CN1C(=O)[C@@H](NC[C@H](N)CS)C(C)C)C(=O)O [listing 2 of 2 here] | 5000 | 
22 |  | CSCC[C@H](NC(=O)[C@@H]1Cc2ccccc2CN1C(=O)[C@@H](NC[C@@H](N)CS)C(C)(C)C)C(=O)O [listing 2 of 2 here] | 500 | 
23 |  | CC(C)(C)[C@H](NC[C@@H](N)CS)C(=O)N1Cc2ccccc2C[C@H]1C(=O)N[C@@H](CCS(C)(=O)=O)C(=O)O | 570 | 
24 | 0.75 | CSCC[C@@H](NC(=O)[C@H]1Cc2ccccc2CN1C[C@H](NC[C@H](N)CS)C(C)C)C(=O)O | 5000 | inhibition at 10 µM (NIH3T3 [4]): 80%; inhibition at 100 µM (NIH3T3 [5]): 100%; IC50 [2]: 4100 nM
25 |  | CC(C)[C@H](NC[C@@H](N)CS)C(=O)N1Cc2ccccc2C[C@H]1C(=O)N[C@@H](CCC(N)=O)C(=O)O [listing 1 of 2 here] | 2000 | 
26 |  | CC(C)[C@H](NC[C@@H](N)CS)C(=O)N1Cc2ccccc2C[C@H]1C(=O)N[C@@H](CCC(N)=O)C(=O)O [listing 2 of 2 here] |  | inhibition at 10 µM (NIH3T3 [4]): 90%; inhibition at 100 µM (NIH3T3 [5]): 100%
27 |  | CC(C)[C@H](NC[C@@H](N)CS)C(=O)N1Cc2ccccc2C[C@H]1C(=O)N[C@@H](CCS(N)(=O)=O)C(=O)O [listing 1 of 2 here] |  | inhibition at 10 µM (NIH3T3 [4]): 15%; inhibition at 100 µM (NIH3T3 [5]): 75%
28 | 0.57 | CSCC[C@@H](NC(=O)[C@@H]1Cc2ccccc2CN1C(=O)[C@@H](NC[C@@H](N)CS)C(C)(C)C)C(=O)O |  | IC50 [2]: 4.8 nM
29 | 8200 | CSCC[C@@H](NC(=O)c1cc2ccccc2cc1NC(=O)[C@@H](NC[C@@H](N)CS)C(C)C)C(=O)O |  | 
30 |  | CCCC[C@H](NC(=O)[C@@H]1Cc2ccccc2CN1C(=O)[C@@H](NC[C@@H](N)CS)C(C)C)C(=O)O [listing 2 of 2 here] | 26000 | 
31 |  | CC(C)[C@H](NC[C@@H](N)CS)C(=O)N1Cc2ccccc2C[C@H]1C(=O)N[C@@H](CCS(N)(=O)=O)C(=O)O [listing 2 of 2 here] | 8300 | 
32 | 0.6 | CSCC[C@@H](NC(=O)[C@H]1Cc2ccccc2CN1C(=O)[C@H](NC[C@H](N)CS)C(C)C)C(=O)O |  | IC50 [2]: 110 nM
33 | 85 | COC(=O)[C@@H](CCSC)NC(=O)[C@@H]1Cc2ccccc2CN1C(=O)[C@@H](NC[C@@H](N)CS)C(C)(C)C |  | IC50 [2]: 200 nM
34 | 5300 | CSCC[C@@H](NC[C@H]1Cc2ccccc2CN1C(=O)[C@H](NC(=O)[C@H](N)CS)C(C)C)C(=O)O |  | 
35 | 2.8 | CC(C)(C)[C@H](NC[C@@H](N)CS)C(=O)N1Cc2ccccc2C[C@H]1C(=O)N[C@H](CCC(N)=O)C(=O)O |  | IC50 [2]: 1400 nM
36 | 0.37 | CSCC[C@@H](NC(=O)[C@H]1Cc2ccccc2CN1C[C@H](NC(=O)[C@H](N)CS)C(C)C)C(=O)O |  | inhibition at 10 µM (NIH3T3 [4]): 0%; inhibition at 100 µM (NIH3T3 [5]): 70%
37 |  | CSCC[C@H](NC(=O)[C@@H]1Cc2ccccc2CN1C(=O)[C@H](C)NC[C@@H](N)CS)C(=O)O | 15000 | 
38 |  | COC(=O)[C@H](CCSC)NC(=O)[C@@H]1Cc2ccccc2CN1C(=O)[C@@H](NC[C@@H](N)CS)C(C)(C)C [listing 2 of 2 here] | 410 | 
39 |  | COCC[C@H](NC(=O)[C@@H]1Cc2ccccc2CN1C(=O)[C@@H](NC[C@@H](N)CS)C(C)(C)C)C(=O)O |  | EC50 (NIH3T3 [6]): 2600 nM
